This is an account of results in ChEMBL document CHEMBL1250501, “Anti-tubercular agents. Part 5: synthesis and biological evaluation of benzothiadiazine 1,1-dioxide based congeners” (Eur J Med Chem, 2010).

The test system of assay [1] is Aspergillus niger. As to the kind of experiment: Antifungal activity against Aspergillus niger at 100 ug/ml after 48 hrs by cup plate method. The assay is classed as functional. In a few lines: (§1)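 Agar well (cup plate) diffusion on potato dextrose agar 39 g/L, with compounds dissolved in DMSO. Plates were incubated at 28 ± 2 °C for 48 h and inhibition zones measured to the nearest mm. Three replicates per treatment. Amphotericin B positive control; solvent control included.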

Assay [2] concerns Staphylococcus epidermidis. As to the kind of experiment: Antibacterial activity against Staphylococcus epidermidis at 100 ug/ml after 18 hrs by cup plate method. The assay is classed as functional. The conditions noted are these: read-out: DIZ. In a few lines:
(§2)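 Agar well diffusion on Mueller-Hinton agar. Inoculum was adjusted to a 0.5 McFarland standard (about […] × 10⁸ CFU/mL) and swabbed over the plate three times, rotating about 60° each time, then the rim was swabbed. Compounds in DMSO went into duplicate 6 mm wells. Plates were incubated at 37 °C for 18 h and inhibition zone diameter read to the nearest mm. DMSO negative control; streptomycin and ciprofloxacin positive controls.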

In assay [3] the test system is Klebsiella pneumoniae. As to the kind of experiment: Antibacterial activity against Klebsiella pneumoniae at 75 ug/ml after 18 hrs by cup plate method. The assay is classed as functional. The settings on record: read-out: DIZ. In a few lines:
as §2

The test system of assay [4] is Klebsiella pneumoniae. As to the kind of experiment: Antibacterial activity against Klebsiella pneumoniae at 50 ug/ml after 18 hrs by cup plate method. The assay is classed as functional. The settings on record: read-out: DIZ. In a few lines: as §2
Assay [5] has as its system Staphylococcus epidermidis. As to the kind of experiment: Antibacterial activity against Staphylococcus epidermidis at 75 ug/ml after 18 hrs by cup plate method. It is filed as functional. The settings on record: read-out: DIZ. In a few lines:
as §2

For assay [6], the system named is Bacillus subtilis. As to the kind of experiment: Antibacterial activity against Bacillus subtilis at 10 ug/ml after 18 hrs by cup plate method. The assay is classed as functional. The conditions noted are these: read-out: DIZ. The procedure, abridged:
as §2

Assay [7] deals with Bacillus subtilis. As to the kind of experiment: Antibacterial activity against Bacillus subtilis at 100 ug/ml after 18 hrs by cup plate method. It is filed as functional. The conditions noted are these: read-out: DIZ. In a few lines:
as §2

Assay [8] relates to Staphylococcus aureus. As to the kind of experiment: Antibacterial activity against Staphylococcus aureus at 25 ug/ml after 18 hrs by cup plate method. It is filed as functional. The conditions noted are these: read-out: DIZ. The procedure, abridged: as §2
The subject of assay [9] is Aspergillus niger. As to the kind of experiment: Antifungal activity against Aspergillus niger at 50 ug/ml after 48 hrs by cup plate method. The assay is classed as functional, organism-based. The procedure, abridged: as §1
In assay [10] the test system is Bacillus subtilis. As to the kind of experiment: Antibacterial activity against Bacillus subtilis at 50 ug/ml after 18 hrs by cup plate method. It is filed as functional. In a few lines: as §2
Assay [11] relates to Staphylococcus epidermidis. As to the kind of experiment: Antibacterial activity against Staphylococcus epidermidis at 25 ug/ml after 18 hrs by cup plate method. The assay is classed as functional. The conditions noted are these: read-out: DIZ. The procedure, abridged:
as §2

Assay [12] deals with Klebsiella pneumoniae. As to the kind of experiment: Antibacterial activity against Klebsiella pneumoniae at 10 ug/ml after 18 hrs by cup plate method. The assay is classed as functional. The procedure, abridged: as §2
Assay [13] concerns Candida albicans. As to the kind of experiment: Antifungal activity against Candida albicans MTCC 227 at 25 ug/ml after 48 hrs by cup plate method. The assay is classed as functional. The procedure, abridged: (§3)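 Agar well (cup plate) diffusion on potato dextrose agar 39 g/L. Compounds dissolved in DMSO and loaded into 6 mm wells. Incubated at 28 ± 2 °C for 48 h. Inhibition zone diameter measured to the nearest millimetre, three replicates per treatment. DMSO solvent as negative control, amphotericin B as positive control.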

In assay [14] the test system is Staphylococcus aureus. As to the kind of experiment: Antibacterial activity against Staphylococcus aureus at 100 ug/ml after 18 hrs by cup plate method. The assay is classed as functional. The settings on record: read-out: DIZ. The procedure, abridged: as §2
Assay [15] concerns Staphylococcus aureus. As to the kind of experiment: Antibacterial activity against Staphylococcus aureus at 75 ug/ml after 18 hrs by cup plate method. It is filed as functional. The conditions noted are these: read-out: DIZ. The procedure, abridged: as §2
Assay [16] relates to Pseudomonas aeruginosa. As to the kind of experiment: Antibacterial activity against Pseudomonas aeruginosa at 75 ug/ml after 18 hrs by cup plate method. The assay is classed as functional. The conditions noted are these: read-out: DIZ. In a few lines: as §2
In assay [17] the test system is Mycobacterium tuberculosis. As to the kind of experiment: Antimycobacterial activity against Mycobacterium tuberculosis H37Rv after 3 to 4 weeks by broth microdilution assay. It is filed as functional. In a few lines: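 MIC by broth microdilution on compounds active in a single-concentration primary screen. Plates incubated 3–4 weeks at 37 °C in a CO₂ incubator. Wells read visually for absence of growth turbidity.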
(Dilution methods test growth across graded concentrations, often in twofold steps.)

Assay [18] concerns Staphylococcus aureus. As to the kind of experiment: Antibacterial activity against Staphylococcus aureus at 50 ug/ml after 18 hrs by cup plate method. The settings on record: read-out: DIZ. The assay is classed as functional. The procedure, abridged: as §2
Assay [19] relates to Escherichia coli. As to the kind of experiment: Antibacterial activity against Escherichia coli at 50 ug/ml after 18 hrs by cup plate method. The conditions noted are these: read-out: DIZ. It is filed as functional. The procedure, abridged: as §2
Assay [20] relates to Pseudomonas aeruginosa. As to the kind of experiment: Antibacterial activity against Pseudomonas aeruginosa at 100 ug/ml after 18 hrs by cup plate method. The conditions noted are these: read-out: DIZ. The assay is classed as functional. In a few lines: as §2
Assay [21] relates to Klebsiella pneumoniae. As to the kind of experiment: Antibacterial activity against Klebsiella pneumoniae at 25 ug/ml after 18 hrs by cup plate method. The assay is classed as functional. The conditions noted are these: read-out: DIZ. The procedure, abridged:
as §2

Assay [22] relates to Candida albicans. As to the kind of experiment: Antifungal activity against Candida albicans MTCC 227 at 50 ug/ml after 48 hrs by cup plate method. It is filed as functional. The conditions noted are these: MTCC 227, 48 h, read-out: IZ. In a few lines: as §3
Assay [23] concerns Candida albicans. As to the kind of experiment: Antifungal activity against Candida albicans MTCC 227 at 75 ug/ml after 48 hrs by cup plate method. The assay is classed as functional. The conditions noted are these: MTCC 227, 48 h, read-out: IZ. In a few lines:
as §3

In assay [24] the test system is Aspergillus sp. As to the kind of experiment: Antifungal activity against Aspergillus sp. at 100 ug/ml after 48 hrs by cup plate method. It is filed as functional. The procedure, abridged: as §1
The subject of assay [25] is Pseudomonas aeruginosa. As to the kind of experiment: Antibacterial activity against Pseudomonas aeruginosa at 10 ug/ml after 18 hrs by cup plate method. The assay is classed as functional. The procedure, abridged:
as §2

The test system of assay [26] is Aspergillus sp. As to the kind of experiment: Antifungal activity against Aspergillus sp. at 75 ug/ml after 48 hrs by cup plate method. The assay is classed as functional. In a few lines: as §1
The test system of assay [27] is Aspergillus niger. As to the kind of experiment: Antifungal activity against Aspergillus niger at 25 ug/ml after 48 hrs by cup plate method. The assay is classed as functional, organism-based. In a few lines:
as §1

In assay [28] the test system is Staphylococcus epidermidis. As to the kind of experiment: Antibacterial activity against Staphylococcus epidermidis at 50 ug/ml after 18 hrs by cup plate method. It is filed as functional. The conditions noted are these: read-out: DIZ. In a few lines:
as §2

Assay [29] concerns Aspergillus niger. As to the kind of experiment: Antifungal activity against Aspergillus niger at 75 ug/ml after 48 hrs by cup plate method. It is filed as functional. In a few lines:
as §1

The subject of assay [30] is Pseudomonas aeruginosa. As to the kind of experiment: Antibacterial activity against Pseudomonas aeruginosa at 25 ug/ml after 18 hrs by cup plate method. It is filed as functional. The conditions noted are these: read-out: DIZ. In a few lines:
as §2

For assay [31], the system named is Aspergillus sp. As to the kind of experiment: Antifungal activity against Aspergillus sp. at 50 ug/ml after 48 hrs by cup plate method. It is filed as functional. The procedure, abridged:
as §1

Assay [32] deals with Klebsiella pneumoniae. As to the kind of experiment: Antibacterial activity against Klebsiella pneumoniae at 100 ug/ml after 18 hrs by cup plate method. It is filed as functional. The settings on record: read-out: DIZ. In a few lines: as §2
Assay [33] deals with Escherichia coli. As to the kind of experiment: Antibacterial activity against Escherichia coli at 75 ug/ml after 18 hrs by cup plate method. The settings on record: read-out: DIZ. The assay is classed as functional. In a few lines: as §2
Assay [34] has as its system Pseudomonas aeruginosa. As to the kind of experiment: Antibacterial activity against Pseudomonas aeruginosa at 50 ug/ml after 18 hrs by cup plate method. The assay is classed as functional. The conditions noted are these: read-out: DIZ. The procedure, abridged: as §2
Assay [35] has as its system Staphylococcus aureus. As to the kind of experiment: Antibacterial activity against Staphylococcus aureus at 10 ug/ml after 18 hrs by cup plate method. It is filed as functional. In a few lines:
as §2

In assay [36] the test system is Escherichia coli. As to the kind of experiment: Antibacterial activity against Escherichia coli at 100 ug/ml after 18 hrs by cup plate method. The assay is classed as functional. The settings on record: read-out: DIZ. In a few lines: as §2
The subject of assay [37] is Staphylococcus epidermidis. As to the kind of experiment: Antibacterial activity against Staphylococcus epidermidis at 10 ug/ml after 18 hrs by cup plate method. The assay is classed as functional. The conditions noted are these: read-out: DIZ. The procedure, abridged: as §2
Assay [38] relates to Candida albicans. As to the kind of experiment: Antifungal activity against Candida albicans MTCC 227 at 100 ug/ml after 48 hrs by cup plate method. It is filed as functional. The settings on record: MTCC 227, 48 h, read-out: IZ. In a few lines:
as §1

Assay [39] relates to Aspergillus sp. As to the kind of experiment: Antifungal activity against Aspergillus sp. at 25 ug/ml after 48 hrs by cup plate method. The assay is classed as functional. In a few lines: as §1
For assay [40], the system named is Candida albicans. As to the kind of experiment: Antifungal activity against Candida albicans MTCC 227 at 20 ug/ml after 48 hrs by cup plate method. It is filed as functional, organism-based. In a few lines: as §3
The test system of assay [41] is Aspergillus sp. As to the kind of experiment: Antifungal activity against Aspergillus sp. at 20 ug/ml after 48 hrs by cup plate method. The assay is classed as functional, organism-based. The procedure, abridged: as §1
For assay [42], the system named is Aspergillus niger. As to the kind of experiment: Antifungal activity against Aspergillus niger at 20 ug/ml after 48 hrs by cup plate method. It is filed as functional, organism-based. The procedure, abridged: as §1

≈ marks a conversion by molar mass, not a printed value. Calls of active or inactive are those of the source.

On to `CN1C(N2CCN(Cc3ccc([N+](=O)[O-])o3)CC2)=NS(=O)(=O)c2ccccc21`, for which the “inhibition zone (IZ)” value in the assay with Aspergillus niger [1], in the assay on Aspergillus niger [9], in the assay on Candida albicans [13], with Aspergillus sp. [24], with Aspergillus sp. [26] and with Aspergillus niger [27] was “inactive” throughout. For the same compound, the “inhibition zone (IZ)” value in the assay with Aspergillus niger [29], in the assay on Aspergillus sp. [31] and in the assay on Aspergillus sp. [39] was “inactive” in each case. For the same compound, the zone of inhibition at 100 µg/mL in [2] is 24 mm; in the assay on Bacillus subtilis [7], 23 mm; in the assay on Staphylococcus aureus [14], 17 mm; with Pseudomonas aeruginosa [20], 17 mm; in the assay with Klebsiella pneumoniae [32], 19 mm; with Escherichia coli [36], 26 mm. The zone of inhibition at 100 µg/mL with Candida albicans [38] is 18 mm. The zone of inhibition at 75 µg/mL with Klebsiella pneumoniae [3] came to 17 mm; in assay [5] it was 18 mm; in the assay on Staphylococcus aureus [15] it was 17 mm; in the assay on Pseudomonas aeruginosa [16], 17 mm; in the assay with Candida albicans [23], 14 mm; in the assay with Escherichia coli [33], 29 mm. Further, the zone of inhibition at 50 µg/mL was 10 mm in the assay with Klebsiella pneumoniae [4]; 14 mm with Staphylococcus aureus [18]; 15 mm in the assay on Escherichia coli [19]; 11 mm in the assay with Candida albicans [22]; 15 mm in assay [28]; 10 mm in the assay on Pseudomonas aeruginosa [34]. Also, the zone of inhibition at 10 µg/mL in the assay on Bacillus subtilis [6] was 9 mm; in assay [37], 10 mm. Also, the zone of inhibition at 25 µg/mL in the assay with Staphylococcus aureus [8] stood at 10 mm; in assay [11], 13 mm; with Klebsiella pneumoniae [21], 12 mm; in the assay on Pseudomonas aeruginosa [30], 12 mm. Moreover, the “diameter of the inhibition zone (DIZ)” value in the assay on Bacillus subtilis [10], in the assay with Klebsiella pneumoniae [12], in the assay on Pseudomonas aeruginosa [25] and in the assay with Staphylococcus aureus [35] was “inactive” throughout. Besides, the MIC (in general, the smallest concentration in the dilution series that meets the test's criterion for growth inhibition) in assay [17] is 8 µg/mL (≈ 19.7 µM).
Consider NYSTATIN, for which the “inhibition zone (IZ)” value with Candida albicans [40] was “inactive”. Moreover, the inhibition zone (IZ) was found to be 16 mm in the assay with Aspergillus sp. [41] and 26 mm in the assay on Aspergillus niger [42].
